Results from different studies.
Compare with care: the assays were run in different laboratories.
Target: Bone morphogenetic protein receptor type-1B (BMPR1B, Homo sapiens, UniProt O00238)

Compound	assay	conditions	quantity	value
C[C@@H]1CCN(c2nccc(-c3cnn4ncccc34)n2)C1	binding	1 µM	remaining binding	68%
Cc1ccc(NC(=O)c2ccc(C)c(C(F)(F)F)c2)cc1C#Cc1nn(C2CCC(O)CC2)c2ncnc(N)c12 (stereo not shown)	cell-free assay	10 µM	remaining signal	18%
COc1cc(Cl)c(C(=O)N[C@@H](CN[C@H]2CC[C@@H](N)CC2)Cc2ccc(C#N)cc2)cc1-c1ccc(CN[C@H](C)c2ccc(C)cc2)o1	enzyme activity, inhibitor	1 µM	remaining activity	101%
N#Cc1ccc(Nc2ccc3[nH]c(=O)[nH]c3c2)c(Cl)c1	cell-free assay, competition with immobilised ligand	1 µM	remaining binding	100%
Cc1cnc(NC2CCOCC2)nc1-n1cnc(C(=O)NC(CN)c2cc(F)cc(Cl)c2)c1 (stereo not shown)	enzyme activity, inhibitor, radiometric	1 µM	remaining activity	106%
O=C(Nc1cnn(-c2csc(C(=O)NC3COC3)c2)c1)Nc1ccccc1Cl	enzyme activity, inhibitor	5 µM	remaining activity	109%
Cc1cc(NC(=O)c2cccc3cc(-c4cccc5[nH]nc(N)c45)ccc23)ccc1F	enzyme activity, inhibitor	0.1 µM	activity vs control	100%
CC(C)(O)[C@H]1CC[C@H](Nc2ccc3ncc(-c4cccc(C(F)(F)F)c4)n3n2)CC1	enzyme activity, inhibitor	1 µM	remaining activity	147%
Cc1ccc(C(=O)Nc2ccc(CN3CCN(C)CC3)c(C(F)(F)F)c2)cc1C#Cc1cnc2cccnn12	enzyme activity	23.5 nM	remaining activity	96%
CN1CC(Oc2cnc(C#N)cc2-c2ccn3nc(NC(=O)C4CC4)cc3c2)C1	enzyme activity, inhibitor	1 µM	inhibition	-1%
CNC(=O)c1ccc(Nc2ncc(C(F)(F)F)c(NCc3nccnc3N(C)S(C)(=O)=O)n2)cc1	cell-free assay, competition with immobilised ligand	0.1 µM	remaining binding	65%
Cc1sc(C(=O)NC2COC2)cc1-n1cc(NC(=O)Nc2c(F)cccc2Cl)cn1	enzyme activity, inhibitor	10 µM	remaining activity	104%
Nc1ncnc2occ(-c3ccc(NC(=O)Nc4cc(C(F)(F)F)ccc4F)cc3)c12	cell-free assay	20 µM	remaining signal	37%
